In ChEMBL document CHEMBL3525900, “Pharmacokinetics, distribution, and metabolism of [14C]sunitinib in rats, monkeys, and humans” (Drug Metab Dispos, 2012):

Tests used:
Rattus norvegicus = assay: Tmax as total radioactivity in female Sprague-Dawley rat plasma at 15 mg/kg, po administered as single dose by LC/MS/MS analysis; format: ADME, organism-based; parameters: dose 15 mg/kg, dosed compound name [14C]Sunitinib, route oral; settings: in vivo
Homo sapiens [1] = assay: Tmax as total radioactivity in human plasma at 50 mg, po administered as single dose measured up to 24 hrs by LC/MS/MS analysis; format: ADME, organism-based; parameters: dosed compound name [14C]Sunitinib; settings: in vivo
Spleen = assay: Drug concentration in male albino rat spleen assessed as radioactivity per gram of tissue at 20 mg/kg administered as single dose via gastric gavage measured after 72 hrs by autoradiographic analysis; format: ADME, organism-based; parameters: dose 20 mg/kg, dosed compound name [14C]Sunitinib; settings: in vivo, po
Adrenal [2] = assay: Drug concentration in male albino rat adrenal assessed as radioactivity per gram of tissue at 20 mg/kg administered as single dose via gastric gavage measured after 168 hrs by autoradiographic analysis; format: ADME, organism-based; parameters: dose 20 mg/kg, dosed compound name [14C]Sunitinib; settings: in vivo, po
Homo sapiens [3] = assay: Total drug recovery in human at 50 mg, po administered as single dose during 0 to 504 hrs by liquid scintillation counting; format: ADME, organism-based; parameters: dosed compound name [14C]Sunitinib; settings: in vivo
Cynomolgus monkey = assay: Total drug recovery in male cynomolgus monkey at 6 mg/kg, po administered as single dose during 0 to 336 hrs by liquid scintillation counting; format: ADME, organism-based, Macaca fascicularis; parameters: dose 6 mg/kg, dosed compound name [14C]Sunitinib, route oral; settings: in vivo
Lung [4] = assay: Drug concentration in male albino rat lung assessed as radioactivity per gram of tissue at 20 mg/kg administered as single dose via gastric gavage measured after 24 hrs by autoradiographic analysis; format: ADME, organism-based; parameters: dose 20 mg/kg, dosed compound name [14C]Sunitinib; settings: in vivo, po
Brain = assay: Drug concentration in female albino rat brain assessed as radioactivity per gram of tissue at 20 mg/kg administered as single dose via gastric gavage measured after 3 hrs by autoradiographic analysis; format: ADME, organism-based; parameters: dose 20 mg/kg, dosed compound name [14C]Sunitinib; settings: in vivo, po
Summary of the method: (§1)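 Sprague Dawley (albino) rats, ca 7-8 weeks old, received a single gastric-gavage dose of [14C]sunitinib L-malate at 20 mg/kg (15 mg freebase/kg, 100 µCi/kg). One animal per sex killed by CO2 at 3, 6, 24, 72 and 168 h, then frozen in CO2/hexane. 30 µm sagittal sections were cut and freeze-dried. Radioactivity per gram quantified by whole-body autoradiography using regression against standards. LOQ 0.04–0.06 µg freebase equiv/g.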

Pancreas = assay: Drug concentration in female albino rat pancreas assessed as radioactivity per gram of tissue at 20 mg/kg administered as single dose via gastric gavage measured after 3 hrs by autoradiographic analysis; format: ADME, organism-based; parameters: dose 20 mg/kg, dosed compound name [14C]Sunitinib; settings: in vivo, po
Summary of the method: (§2)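 Sprague Dawley albino rats, ca 7-8 weeks old, dosed once by gastric gavage with [14C]sunitinib L-malate (15 mg freebase/kg, 100 µCi/kg). One male and one female killed by CO2 at 3, 6, 24, 72 and 168 h. Carcasses frozen in solid CO2/hexane, embedded and cut into 30 µm sagittal sections, then freeze-dried. Radioactivity quantified by whole-body autoradiography against standards by regression, background subtracted.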

Liver [5] = assay: Drug concentration in male Lister Hooded pigmented rat liver assessed as radioactivity per gram of tissue at 20 mg/kg administered as single dose via gastric gavage measured after 24 hrs by autoradiographic analysis; format: ADME, organism-based; parameters: dose 20 mg/kg, dosed compound name [14C]Sunitinib; settings: in vivo, po
Lung [6] = assay: Drug concentration in male albino rat lung assessed as radioactivity per gram of tissue at 20 mg/kg administered as single dose via gastric gavage measured after 6 hrs by autoradiographic analysis; format: ADME, organism-based; parameters: dose 20 mg/kg, dosed compound name [14C]Sunitinib; settings: in vivo, po
[7] = Drug concentration in female albino rat preputial gland assessed as radioactivity per gram of tissue at 20 mg/kg administered as single dose via gastric gavage measured after 6 hrs by autoradiographic analysis; format: ADME, organism-based; parameters: dose 20 mg/kg, dosed compound name [14C]Sunitinib; settings: in vivo, po; summary of the method: as §2
[8] = Drug concentration in male albino rat lachrymal gland assessed as radioactivity per gram of tissue at 20 mg/kg administered as single dose via gastric gavage measured after 3 hrs by autoradiographic analysis; format: ADME, organism-based; parameters: dose 20 mg/kg, dosed compound name [14C]Sunitinib; settings: in vivo, po
Large intestine [9] = assay: Drug concentration in male albino rat large intestine assessed as radioactivity per gram of tissue at 20 mg/kg administered as single dose via gastric gavage measured after 3 hrs by autoradiographic analysis; format: ADME, organism-based; parameters: dose 20 mg/kg, dosed compound name [14C]Sunitinib; settings: in vivo, po
[10] = Drug concentration in male Lister Hooded pigmented rat bladder assessed as radioactivity per gram of tissue at 20 mg/kg administered as single dose via gastric gavage measured after 168 hrs by autoradiographic analysis; format: ADME, organism-based, Urinary bladder; parameters: dose 20 mg/kg, dosed compound name [14C]Sunitinib; settings: in vivo, po
[11] = Drug concentration in female albino rat uveal tract assessed as radioactivity per gram of tissue at 20 mg/kg administered as single dose via gastric gavage measured after 24 hrs by autoradiographic analysis; format: ADME, organism-based; parameters: dose 20 mg/kg, dosed compound name [14C]Sunitinib; settings: in vivo, po
[12] = Drug concentration in female albino rat bladder assessed as radioactivity per gram of tissue at 20 mg/kg administered as single dose via gastric gavage measured after 72 hrs by autoradiographic analysis; format: ADME, organism-based, Urinary bladder; parameters: dose 20 mg/kg, dosed compound name [14C]Sunitinib; settings: in vivo, po; summary of the method: as §1
Stomach = assay: Drug concentration in male albino rat stomach assessed as radioactivity per gram of tissue at 20 mg/kg administered as single dose via gastric gavage measured after 6 hrs by autoradiographic analysis; format: ADME, organism-based; parameters: dose 20 mg/kg, dosed compound name [14C]Sunitinib; settings: in vivo, po
[13] = Drug concentration in female Lister Hooded pigmented rat lachrymal gland assessed as radioactivity per gram of tissue at 20 mg/kg administered as single dose via gastric gavage measured after 24 hrs by autoradiographic analysis; format: ADME, organism-based; parameters: dose 20 mg/kg, dosed compound name [14C]Sunitinib; settings: in vivo, po
Summary of the method: (§3)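 Lister Hooded (pigmented) rats, ca 7-8 weeks old, acclimated 7 days, given [14C]sunitinib L-malate by gastric gavage at 20 mg/kg (15 mg freebase/kg, 100 µCi/kg). One male and one female killed by CO2 at 24, 72, 168 and 336 h. Carcasses frozen in solid CO2/hexane and embedded in frozen cellulose. 30 µm sagittal cryosections were freeze-dried. Tissue radioactivity measured by quantitative whole-body autoradiography against calibration standards, with background subtracted.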

[14] = Drug concentration in female albino rat bladder assessed as radioactivity per gram of tissue at 20 mg/kg administered as single dose via gastric gavage measured after 24 hrs by autoradiographic analysis; format: ADME, organism-based, Urinary bladder; parameters: dose 20 mg/kg, dosed compound name [14C]Sunitinib; settings: in vivo, po; summary of the method: as §1
Blood = assay: Drug concentration in female albino rat blood assessed as radioactivity per gram of tissue at 20 mg/kg administered as single dose via gastric gavage measured after 24 hrs by autoradiographic analysis; format: ADME, organism-based; parameters: dose 20 mg/kg, dosed compound name [14C]Sunitinib; settings: in vivo, po; summary of the method: as §1
Liver [15] = assay: Drug concentration in female Lister Hooded pigmented rat liver assessed as radioactivity per gram of tissue at 20 mg/kg administered as single dose via gastric gavage measured after 72 hrs by autoradiographic analysis; format: ADME, organism-based; parameters: dose 20 mg/kg, dosed compound name [14C]Sunitinib; settings: in vivo, po; summary of the method: as §3
Large intestine [16] = assay: Drug concentration in female albino rat large intestine assessed as radioactivity per gram of tissue at 20 mg/kg administered as single dose via gastric gavage measured after 72 hrs by autoradiographic analysis; format: ADME, organism-based; parameters: dose 20 mg/kg, dosed compound name [14C]Sunitinib; settings: in vivo, po; summary of the method: as §2
Liver [17] = assay: Drug concentration in female albino rat liver assessed as radioactivity per gram of tissue at 20 mg/kg administered as single dose via gastric gavage measured after 72 hrs by autoradiographic analysis; format: ADME, organism-based; parameters: dose 20 mg/kg, dosed compound name [14C]Sunitinib; settings: in vivo, po; summary of the method: as §2
[18] = Drug concentration in female albino rat preputial gland assessed as radioactivity per gram of tissue at 20 mg/kg administered as single dose via gastric gavage measured after 72 hrs by autoradiographic analysis; format: ADME, organism-based; parameters: dose 20 mg/kg, dosed compound name [14C]Sunitinib; settings: in vivo, po; summary of the method: as §2
Adrenal [19] = assay: Drug concentration in female Lister Hooded pigmented rat adrenal assessed as radioactivity per gram of tissue at 20 mg/kg administered as single dose via gastric gavage measured after 168 hrs by autoradiographic analysis; format: ADME, organism-based; parameters: dose 20 mg/kg, dosed compound name [14C]Sunitinib; settings: in vivo, po
Summary of the method: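 Pigmented Lister Hooded rats, 7-8 weeks old, received [14C]sunitinib L-malate by gavage at 20 mg/kg (15 mg freebase/kg, 100 µCi/kg). One rat per sex was killed by CO2 at each of 24, 72, 168 and 336 h. Carcasses were frozen in solid CO2/hexane and cut into 30 µm sagittal sections, then freeze-dried. Tissue radioactivity was quantified by whole-body autoradiography calibrated against standards by regression (LOQ 0.04–0.06 µg eq/g).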

SMILES: CCN(CC)CCNC(=O)c1c(C)[nH]c(/[14CH]=C2\C(=O)Nc3ccc(F)cc32)c1C.O=C(O)C[C@H](O)C(=O)O
- Tmax (Rattus norvegicus): 6 h
- Tmax (Homo sapiens [1]): 8 h
- Radiolabel recovery (Spleen): 0.2 ugequiv
- Radiolabel recovery (Adrenal [2]): 0.31 ugequiv
- Radiolabel recovery (Homo sapiens [3]): 77%
- Radiolabel recovery (Cynomolgus monkey): 94.1%
- Radiolabel recovery (Lung [4]): 0.87 ugequiv
- Radiolabel recovery (Brain): 0.52 ugequiv
- Radiolabel recovery (Pancreas): 13.45 ugequiv
- Radiolabel recovery (Liver [5]): 2.09 ugequiv
- Radiolabel recovery (Lung [6]): 17.87 ugequiv
- Radiolabel recovery [7]: 14.48 ugequiv
- Radiolabel recovery [8]: 8.82 ugequiv
- Radiolabel recovery (Large intestine [9]): 6.05 ugequiv
- Radiolabel recovery [10]: 0.06 ugequiv
- Radiolabel recovery [11]: 0.61 ugequiv
- Radiolabel recovery [12]: 0.14 ugequiv
- Radiolabel recovery (Stomach): 9.3 ugequiv
- Radiolabel recovery [13]: 2.05 ugequiv
- Radiolabel recovery [14]: 0.54 ugequiv
- Radiolabel recovery (Blood): 0.19 ugequiv
- Radiolabel recovery (Liver [15]): 0.32 ugequiv
- Radiolabel recovery (Large intestine [16]): 0.09 ugequiv
- Radiolabel recovery (Liver [17]): 0.37 ugequiv
- Radiolabel recovery [18]: 0.24 ugequiv
- Radiolabel recovery (Adrenal [19]): 0.35 ugequiv
